According to ChEMBL document CHEMBL1150393, “Evaluation of radiolabeled (hetero)aromatic analogues of N-(2-diethylaminoethyl)-4-iodobenzamide for imaging and targeted radionuclide therapy of melanoma” (J Med Chem, 2008):

What was measured:
[1] = Binding affinity to melanin in phosphate buffer solution; design: concentration or dose not given beside the values; details: tested as the 125I-labelled form
[2] = Binding affinity to melanin in water; design: concentration or dose not given beside the values; details: tested as the 125I-labelled form
[3] = Drug excretion in mouse B16-F0 cells bearing C57BL/6 mouse urine at 0.74 to 0.92 MBq, iv after 72 hrs; assay type: ADME, organism-based; details: in vivo
Method in brief: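 Urine was collected from two B16-F0 tumour-bearing C57BL6 mice for up to 72 h after iv tail-vein injection of the [¹²⁵I]-labelled compound (0.1 µmol). Samples were counted to give cumulative urinary excretion as %ID.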

[4] = Biodistribution in tumor of C57BL/6 mouse bearing mouse B16-F0 cells at 0.74 to 0.92 MBq, iv after 6 hrs; assay type: ADME, organism-based, Neoplasm; details: in vivo
Method in brief: (§1)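 [¹²⁵I]-labelled compound given iv by tail vein (0.1 µmol per mouse) to male C57BL6 mice bearing s.c. B16-F0 flank tumours (5 × 10⁵ cells in PBS). Two mice per time point were killed by CO₂, frozen in liquid nitrogen and cut into 40 µm cryosections, eight slices per mouse. Slice radioactivity was read on a multiwire proportional counter, converted to kBq/g and reported as %ID/g.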

[5] = Biodistribution in tumor of C57BL/6 mouse bearing mouse B16-F0 cells at 0.74 to 0.92 MBq, iv after 3 hrs; assay type: ADME, organism-based, Neoplasm; details: in vivo; method in brief: as §1
[6] = Biodistribution in tumor of C57BL/6 mouse bearing mouse B16-F0 cells at 0.74 to 0.92 MBq, iv after 72 hrs; assay type: ADME, organism-based, Neoplasm; details: in vivo; method in brief: as §1
[7] = Biodistribution in tumor of C57BL/6 mouse bearing mouse B16-F0 cells at 0.74 to 0.92 MBq, iv after 24 hrs; assay type: ADME, organism-based, Neoplasm; details: in vivo; method in brief: as §1

CCN(CC)CCNC(=O)c1ccc2cncc(I)c2n1
Activity [1]: 35.3%
Activity [2]: 44.8%

CCN(CC)CCNC(=O)c1ccc(I)nc1
Activity [1]: 3.5%
Activity [2]: 28.1%

CCN(CC)CCNC(=O)c1cc2c(I)cccc2s1
Activity [1]: 56.1%
Activity [2]: 87.6%

CCN(CC)CCNC(=O)c1cc2c(I)cccc2cn1
Activity [1]: 45.2%
Activity [2]: 87%

CCN(CC)CCNC(=O)c1nc2cc(I)ccc2[nH]1
Activity [1]: 47.1%
Activity [2]: 84.5%

CCN(CC)CCNC(=O)c1cc2cc(I)ccc2o1
Activity [1]: 45.2%
Activity [2]: 87%

CCN(CC)CCNC(=O)c1ccc(I)cc1
Activity [3]: 83.1%
Drug uptake [4]: 7.7 % ID/g
Drug uptake [5]: 9.1 % ID/g
Drug uptake [6]: 0.8 % ID/g
Drug uptake [7]: 3.7 % ID/g
